Values after ≈ are worked out from the molar mass of the structure shown.
Legend:
[1] = target: T1, Phospho-N-acetylmuramoyl-pentapeptide-transferase (Bacillus subtilis (strain 168), UniProt Q03521); experiment: Competitive inhibition of Bacillus subtilis MraY using UDP-MurNAc-pentapeptide as substrate after 30 mins by Lineweaver-Burk plot
T1 sequence (Q03521 whole entry): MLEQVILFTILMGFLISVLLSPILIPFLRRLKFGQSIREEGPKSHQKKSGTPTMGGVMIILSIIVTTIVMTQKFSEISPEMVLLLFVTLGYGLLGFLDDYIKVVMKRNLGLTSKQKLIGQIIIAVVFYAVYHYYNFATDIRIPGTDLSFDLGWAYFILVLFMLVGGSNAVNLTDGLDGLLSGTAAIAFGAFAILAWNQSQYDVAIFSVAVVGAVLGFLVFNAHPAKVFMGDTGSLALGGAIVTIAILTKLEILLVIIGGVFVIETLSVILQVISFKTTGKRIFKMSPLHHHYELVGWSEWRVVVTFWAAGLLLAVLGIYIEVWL
Procedure, shortened: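 B. subtilis MraY was assayed at pH 7.5 (100 mM Tris-HCl, 40 mM MgCl₂, 250 mM NaCl, 8.4 mM N-lauroylsarcosine), started by enzyme and run 30 min at 37 °C. Initial rates were taken at 0.25–1.5 mM UDP-MurNAc-[¹⁴C]pentapeptide, fixed 1 mM C₅₅-P, and several inhibitor levels. Lipid I was separated by TLC and scanned. Ki came from Lineweaver–Burk plots assuming a ping-pong Bi Bi mechanism.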

[2] = target: T1, Phospho-N-acetylmuramoyl-pentapeptide-transferase; experiment: Noncompetitive inhibition of Bacillus subtilis MraY using […] as substrate after 30 mins by Lineweaver-Burk plot
[3] = target: T2, Undecaprenyl-phosphate alpha-N-acetylglucosaminyl 1-phosphate transferase (Thermotoga maritima (strain ATCC 43589 / MSB8 / DSM 3109 / JCM 10099), UniProt Q9X1N5); experiment: Inhibition of Thermotoga maritima WecA using radiolabeled UDP-[14C]GlcNAc as substrate after 30 mins
T2 sequence (Q9X1N5 whole entry): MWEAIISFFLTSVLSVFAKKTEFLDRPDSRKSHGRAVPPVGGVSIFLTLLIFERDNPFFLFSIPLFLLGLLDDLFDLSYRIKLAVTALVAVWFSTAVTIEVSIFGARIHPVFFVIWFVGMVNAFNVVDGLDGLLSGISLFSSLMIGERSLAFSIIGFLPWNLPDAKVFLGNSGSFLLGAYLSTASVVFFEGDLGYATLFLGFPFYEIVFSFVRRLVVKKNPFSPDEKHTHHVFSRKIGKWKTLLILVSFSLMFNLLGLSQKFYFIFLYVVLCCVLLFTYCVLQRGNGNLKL
Procedure, shortened: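 Purified Thermotoga maritima WecA was assayed at pH 8 (100 mM Tris-HCl, 10 mM MgCl₂, 1.1 mM C₅₅-P, 0.16 mM UDP-[¹⁴C]GlcNAc, 92.7 mM Triton X-100), final concentrations. The reaction was started by enzyme, run 30 min at 65 °C and stopped at 100 °C for 1 min. C₅₅-PP-GlcNAc was separated by TLC and scanned. IC50 was relative to a no-inhibitor control, mean of triplicates.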

Staphylococcus aureus [4] = experiment: Antibacterial activity against methicillin-sensitive […] Staphylococcus aureus ATCC 29213 after 20 hrs by broth microdilution method; format: functional; conditions: ATCC 29213, 20 h
Procedure, shortened: (§1)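 NCCLS broth microdilution in cation-adjusted Mueller–Hinton broth. Serial 2-fold compound dilutions were inoculated with 5 × 10⁴ CFU per 0.1 mL and incubated at 35 °C for 20 h before scoring the MIC.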

Enterococcus faecium [5] = experiment: Antibacterial activity against vancomycin-resistant Enterococcus faecium SR7917 after 20 hrs by broth microdilution method; format: functional; conditions: SR7917, 20 h; procedure, shortened: as §1
Staphylococcus aureus [6] = experiment: Antibacterial activity against methicillin-resistant Staphylococcus aureus isolate SR3637 after 20 hrs by broth microdilution method; format: functional; conditions: isolate SR3637, 20 h; procedure, shortened: as §1
Enterococcus faecalis [7] = experiment: Antibacterial activity against Enterococcus faecalis ATCC 29212 after 20 hrs by broth microdilution method; format: functional; conditions: ATCC 29212, 20 h; procedure, shortened: as §1
Enterococcus faecalis [8] = experiment: Antibacterial activity against vancomycin-resistant Enterococcus faecalis SR7914 after 20 hrs by broth microdilution method; format: functional; conditions: SR7914, 20 h; procedure, shortened: as §1
Enterococcus faecium [9] = experiment: Antibacterial activity against Enterococcus faecium ATCC 19434 after 20 hrs by broth microdilution method; format: functional; conditions: ATCC 19434, 20 h; procedure, shortened: as §1

SMILES	Ki [1] [µM]	Ki [2] [µM]	IC50 [3] [µM]	MIC (Staphylococcus aureus [4]) [µg/mL]	MIC (Enterococcus faecium [5]) [µg/mL]	MIC (Staphylococcus aureus [6]) [µg/mL]	MIC (Enterococcus faecalis [7]) [µg/mL]	MIC (Enterococcus faecalis [8]) [µg/mL]	MIC (Enterococcus faecium [9]) [µg/mL]
CC(C)C[C@@H](NC(=O)[C@@H](NC(=O)N[C@H](C(=O)O)C(C)C)[C@@H]1CCN=C(N)N1)C(=O)NCCCN[C@H](C(=O)O)[C@H](O[C@@H]1O[C@H](CN)[C@@H](O)[C@H]1O)[C@H]1O[C@@H](n2ccc(=O)[nH]c2=O)[C@H](O)[C@@H]1O	0.049	0.049	1560	–	–	–	–	–	–
CCCCCCCCCCCCCCC[C@H](NC(=O)[C@@H](N)CCCN)C(=O)NCCCN[C@H](C(=O)O)[C@H](O[C@@H]1O[C@H](CN)[C@@H](O)[C@H]1O)[C@H]1O[C@@H](n2ccc(=O)[nH]c2=O)[C@H](O)[C@@H]1O	–	–	–	4 (≈ 4.51 µM)	8 (≈ 9.02 µM)	4 (≈ 4.51 µM)	4 (≈ 4.51 µM)	4 (≈ 4.51 µM)	–
CCCCCCCCCCCCCCC[C@H](NC(=O)[C@@H](N)[C@@H]1CCNC(=N)N1)C(=O)NCCCN[C@H](C(=O)O)[C@H](O[C@@H]1O[C@H](CN)[C@@H](O)[C@H]1O)[C@H]1O[C@@H](n2ccc(=O)[nH]c2=O)[C@H](O)[C@@H]1O	–	–	–	8 (≈ 8.63 µM)	8 (≈ 8.63 µM)	8 (≈ 8.63 µM)	4 (≈ 4.31 µM)	4 (≈ 4.31 µM)	–
CN[C@H](CC(C)C)C(=O)N[C@H]1C(=O)N[C@@H](CC(N)=O)C(=O)N[C@H]2C(=O)N[C@H]3C(=O)N[C@H](C(=O)N[C@H](C(=O)O)c4cc(O)cc(O)c4-c4cc3ccc4O)[C@H](O)c3ccc(c(Cl)c3)Oc3cc2cc(c3O[C@@H]2O[C@H](CO)[C@@H](O)[C@H](O)[C@H]2O[C@H]2C[C@](C)(N)[C@H](O)[C@H](C)O2)Oc2ccc(cc2Cl)[C@H]1O [VANCOMYCIN]	–	–	–	–	> 64	–	1 (≈ 0.69 µM)	> 64	–
CCCCCCCCCCCCCCC[C@@H](NC(=O)[C@@H](N)[C@@H]1CCNC(=N)N1)C(=O)NCCCN[C@H](C(=O)O)[C@H](O[C@@H]1O[C@H](CN)[C@@H](O)[C@H]1O)[C@H]1O[C@@H](n2ccc(=O)[nH]c2=O)[C@H](O)[C@@H]1O	–	–	–	8 (≈ 8.63 µM)	8 (≈ 8.63 µM)	8 (≈ 8.63 µM)	4 (≈ 4.31 µM)	8 (≈ 8.63 µM)	–
CC(C)[C@H](NC(=O)N[C@H](C(=O)N[C@H](CCCCCCCc1ccc(-c2ccccc2)cc1)C(=O)NCCCN[C@H](C(=O)O)[C@H](O[C@@H]1O[C@H](CN)[C@@H](O)[C@H]1O)[C@H]1O[C@@H](n2ccc(=O)[nH]c2=O)[C@H](O)[C@@H]1O)[C@@H]1CCNC(=N)N1)C(=O)O	–	–	–	8 (≈ 7.21 µM)	4 (≈ 3.6 µM)	16 (≈ 14.4 µM)	8 (≈ 7.21 µM)	16 (≈ 14.4 µM)	4 (≈ 3.6 µM)
CCCCCCCCCCCCCCC[C@H](NC(=O)[C@@H](NC(=O)N[C@H](C(=O)O)C(C)C)[C@H]1CCNC(=N)N1)C(=O)NCCCN[C@H](C(=O)O)[C@H](O[C@@H]1O[C@H](CN)[C@@H](O)[C@H]1O)[C@H]1O[C@@H](n2ccc(=O)[nH]c2=O)[C@H](O)[C@@H]1O	–	–	–	2 (≈ 1.87 µM)	2 (≈ 1.87 µM)	2 (≈ 1.87 µM)	2 (≈ 1.87 µM)	4 (≈ 3.74 µM)	–
CCCCCCOc1ccc(-c2ccc([C@@H](NC(=O)[C@@H](NC(=O)N[C@H](C(=O)O)C(C)C)[C@@H]3CCNC(=N)N3)C(=O)NCCCN[C@H](C(=O)O)[C@H](O[C@@H]3O[C@H](CN)[C@@H](O)[C@H]3O)[C@H]3O[C@@H](n4ccc(=O)[nH]c4=O)[C@H](O)[C@@H]3O)cc2)cc1	–	–	–	16 (≈ 14.4 µM)	8 (≈ 7.19 µM)	16 (≈ 14.4 µM)	16 (≈ 14.4 µM)	16 (≈ 14.4 µM)	4 (≈ 3.6 µM)
CCCCCCCCCCCCCCC[C@H](NC(=O)[C@H](CCCNC(=N)N)NC(=O)N[C@H](C(=O)O)C(C)C)C(=O)NCCCN[C@H](C(=O)O)[C@H](O[C@@H]1O[C@H](CN)[C@@H](O)[C@H]1O)[C@H]1O[C@@H](n2ccc(=O)[nH]c2=O)[C@H](O)[C@@H]1O	–	–	–	2 (≈ 1.87 µM)	1 (≈ 0.933 µM)	2 (≈ 1.87 µM)	2 (≈ 1.87 µM)	2 (≈ 1.87 µM)	–

From ChEMBL document CHEMBL1933006, “Mechanistic analysis of muraymycin analogues: a guide to the design of MraY inhibitors” (J Med Chem, 2011)
